Assay results: PubChem BioAssay
Activity calls are given as the source filed them.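 The calls were made as follows, unless noted: active = viability at or under a set limit in both replicates, limit being median viability minus 3 SD (cut at about 48% in these data, passing the limit was not always enough); inconclusive = at or under the limit in just one replicate; inactive = at or above the limit in both replicates.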

Legend:
[1] = reducers of endogenous Her2 protein level, primary screen, SKBR3 breast tumor cells, AlphaScreen, ATP viability (AID 461;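 active = Her2 level under about 52% in both replicate screens, with viability over 70% of control, limit read from the data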;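 as to Her2 level: lower value means less Her2 protein in the cells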;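 as to viability: percent of carrier control wells set as 100% viability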); details: 18-24 h, measured here: SKBR3 viability, ATP luminescence, at 10 µM
[2] = biological target: Receptor tyrosine-protein kinase erbB-2 (Homo sapiens) (UniProt P04626); assay: as above; details: 18-24 h, at 10 µM, stronger effect = lower value
Sequence of Receptor tyrosine-protein kinase erbB-2 (Homo sapiens) (P04626 whole entry, looked up): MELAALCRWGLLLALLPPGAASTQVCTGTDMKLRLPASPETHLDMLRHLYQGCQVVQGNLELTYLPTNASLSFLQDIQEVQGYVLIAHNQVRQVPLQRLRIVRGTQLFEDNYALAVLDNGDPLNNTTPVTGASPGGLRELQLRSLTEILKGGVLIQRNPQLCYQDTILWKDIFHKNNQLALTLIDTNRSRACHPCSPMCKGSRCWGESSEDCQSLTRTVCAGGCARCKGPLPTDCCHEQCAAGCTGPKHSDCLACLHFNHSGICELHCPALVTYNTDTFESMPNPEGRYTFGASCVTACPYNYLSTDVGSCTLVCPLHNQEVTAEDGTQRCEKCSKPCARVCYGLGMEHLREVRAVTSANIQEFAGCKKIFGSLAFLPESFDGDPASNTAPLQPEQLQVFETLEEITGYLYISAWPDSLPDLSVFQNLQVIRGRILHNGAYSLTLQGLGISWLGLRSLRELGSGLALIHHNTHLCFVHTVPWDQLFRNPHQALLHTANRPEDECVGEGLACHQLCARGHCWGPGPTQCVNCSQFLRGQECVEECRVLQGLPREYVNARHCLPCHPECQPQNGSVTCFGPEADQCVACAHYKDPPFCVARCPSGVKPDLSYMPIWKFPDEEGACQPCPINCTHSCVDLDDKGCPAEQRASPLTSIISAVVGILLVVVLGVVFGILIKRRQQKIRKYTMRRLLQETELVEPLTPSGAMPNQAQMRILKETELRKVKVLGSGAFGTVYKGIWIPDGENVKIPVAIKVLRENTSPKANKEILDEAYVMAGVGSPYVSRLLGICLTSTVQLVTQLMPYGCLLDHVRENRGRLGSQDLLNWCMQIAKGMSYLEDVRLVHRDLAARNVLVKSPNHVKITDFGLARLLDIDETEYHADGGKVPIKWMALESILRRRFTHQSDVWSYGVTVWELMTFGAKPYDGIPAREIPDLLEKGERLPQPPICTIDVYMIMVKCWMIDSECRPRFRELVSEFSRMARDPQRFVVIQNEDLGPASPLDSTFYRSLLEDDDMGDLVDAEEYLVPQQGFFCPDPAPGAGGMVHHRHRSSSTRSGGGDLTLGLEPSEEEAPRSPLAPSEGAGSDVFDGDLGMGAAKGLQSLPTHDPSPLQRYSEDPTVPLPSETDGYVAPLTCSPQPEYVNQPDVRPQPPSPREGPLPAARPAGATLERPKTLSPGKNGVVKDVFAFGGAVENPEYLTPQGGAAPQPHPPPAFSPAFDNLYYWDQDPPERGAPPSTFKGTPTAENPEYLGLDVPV

[3] = SK-BR-3 cell growth inhibitors, pilot screen, 24 h, human (AID 572;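 active = viability at or below 10% of carrier control in both of two separate runs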;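 also: compound exposure lasted between 18 and 24 h rather than exactly 24 h; 100% = carrier-treated control wells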); details: SK-BR-3 viability, CellTiter-Glo luminescence, at 10 µM, stronger effect = lower value
[4] = HUVEC growth inhibition – cell-based, human, primary screen (AID 575;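 active = viability at or below 30% in both replicate assays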;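 also: 100% = median of untreated cell wells with 0.1% DMSO on each plate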); details: HUVEC proliferation, CellTiter-Glo luminescence, 72 h; at 10 µM; stronger effect = lower value
Summary of the method: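 Assay system: primary human umbilical vein endothelial cells / Buffer or medium: endothelial basal medium with 2% FBS plus growth supplements / Compound dosing: one dose, 10 µM final, 0.1% DMSO / Timing: 72 h treatment at 37 °C / Signal: CTG luminescence / Benchmarks: 32 DMSO-only cell-control wells (high), 32 MePR drug-control wells (low) per plate / Plate: collagen-coated 384-well format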

[5] = growth inhibitors of H69AR lung tumor, primary screen, human, duplicate replicates (AID 580); details: H69AR lung tumor cells viability, ATP luminescence, 72 h; at 10 µM; stronger effect = lower value;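 also: 100% = mean luminescence of untreated wells and 0% = no signal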
[6] = reversal of MRP1-mediated doxorubicin resistance, pilot screen, H69AR cells, doxorubicin co-treatment (AID 601;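 active = viability loss from added drug above about 55%, and viability with drug at most 40%, in both replicates, limit read from the data, passing the limit was not always enough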); details: CellTiter-Glo, 72 h, at 10 µM; for differential viability (reversal): stronger effect = higher value
[7] = 384-well plate pilot, post-Golgi transport modulator project, inhibition of yeast transport mutant growth (AID 636; in the data active = inhibition above about 31%); details: absorbance 615 nm, about 18 h, stronger effect = higher value
[8] = growth suppression of yeast trafficking mutant, preliminary HTS, modulators of trafficking downstream of Golgi apparatus project, 1536-format plate, OD 615 nm (AID 637; in the data active = inhibition above about 30%); details: yeast transport mutant growth, absorbance 615 nm, 18 h; stronger effect = higher value
[9] = H69AR cells + 2 uM doxorubicin, measured here: viability with 2 uM doxorubicin, stronger effect = lower value
[10] = H69AR cells, compound alone cytotoxicity

Compound | viability [1] [%] | Her2 level [2] | viability [3] | viability [4] | viability [5] | differential viability (reversal) ([6]; H69AR cells + 2 uM doxorubicin) | viability [6, 9] [%] | viability [6, 10] [%] | inhibition [7] | inhibition [8]
CCC(C(=O)Nc1ccccc1C(=O)N1CCCC1)N1C(=O)c2ccccc2C1=O (stereo not given) | 96.5 | 88% (inactive) | 96.5% (inactive) | 78.3% (inactive) | 102% (inactive) | 5.91% (inactive) | 95.8 | 102 | -3.29% (inactive) | -4.83% (inactive)
O=C(Nc1cccc2ncccc12)c1ccc2c(c1)OCCO2 | 84 | 104% (inactive) | 84% (inactive) | 100% (inactive) | 104% (inactive) | 11.7% (inactive) | 92.1 | 104 | -1.17% (inactive) | -3% (inactive)
CCOC(=O)NC(=O)CSc1nnnn1-c1ccc(Cl)cc1 | 86.5 | 94% (inactive) | 86.5% (inactive) | 104% (inactive) | 106% (inactive) | 20.4% (inactive) | 85.7 | 106 | -5.2% (inactive) | 0.48% (inactive)
O=C(O)c1ccc2noc(-c3ccccc3)c2c1 | 127 | 106% (inactive) | 127% (inactive) | 86.9% (inactive) | 97.8% (inactive) | 5.36% (inactive) | 92.4 | 97.8 | -4.74% (inactive) | -4% (inactive)
Cc1ccc(C)c(-n2c(Cc3cc(=O)[nH]c(=O)[nH]3)nnc2SCC(=O)NCc2ccco2)c1 | 131 | 142% (inactive) | 131% (inactive) | 100% (inactive) | 102% (inactive) | 13.3% (inactive) | 89 | 102 | -6% (inactive) | -5% (inactive)
CCC(C)(C)NC(=O)CN(C(=O)c1snc(C(N)=O)c1N)c1ccc2c(c1)OCO2 | 104 | 94% (inactive) | 104% (inactive) | 110% (inactive) | 110% (inactive) | 7.68% (inactive) | 102 | 110 | -4.93% (inactive) | -1.27% (inactive)
Cc1ccc(-n2nnnc2SCC(=O)N2CCc3ccccc3C2)cc1 | 113 | 82.5% (inactive) | 113% (inactive) | 99.9% (inactive) | 82.1% (inactive) | -8.77% (inactive) | 90.8 | 82.1 | -2.5% (inactive) | 0.48% (inactive)
Cc1cc(Cn2ccnc2)c(C)cc1Cn1ccnc1 | 82 | 91.5% (inactive) | 82% (inactive) | 107% (inactive) | 101% (inactive) | 6.74% (inactive) | 94.1 | 101 | -3.6% (inactive) | -0.32% (inactive)
CCC(=O)Nc1cc(C)c(NC(=O)C23CC4CC(CC(C4)C2)C3)cn1 | 106 | 85% (inactive) | 106% (inactive) | 84.9% (inactive) | 107% (inactive) | 8.51% (inactive) | 98 | 107 | -3.65% (inactive) | -2.62% (inactive)
CC1(C)CC(=O)c2cnc(NC(=O)CSc3nc4ccccc4o3)nc2C1 | 96 | 98.5% (inactive) | 96% (inactive) | 81.4% (inactive) | 105% (inactive) | 9.52% (inactive) | 95.7 | 105 | -4.46% (inactive) | 0.83% (inactive)
Cc1ccc(S(=O)(=O)N2CCN(C(=O)CN3CCOCC3)C2C(C)C)cc1 (stereo not given) | 99.5 | 102% (inactive) | 99.5% (inactive) | 102% (inactive) | 104% (inactive) | 9.15% (inactive) | 94.5 | 104 | -2.86% (inactive) | -2.54% (inactive)
Cn1cccc1Cc1nnc(SCC(N)=O)n1-c1ccc(F)cc1 | 88 | 94.5% (inactive) | 88% (inactive) | 98.5% (inactive) | 99.8% (inactive) | 12.2% (inactive) | 87.6 | 99.8 | -1.28% (inactive) | 1.33% (inactive)
CCOC(=O)CNC(=O)Cn1cnc2c(nnn2-c2cccc(Cl)c2)c1=O | 82.5 | 109% (inactive) | 82.5% (inactive) | 105% (inactive) | 107% (inactive) | -1.7% (inactive) | 108 | 107 | -0.53% (inactive) | -6.83% (inactive)
CCOP(=O)(c1ccc(N(C)C)cc1)C(O)c1c(Cl)cccc1Cl (stereo not given) | 83 | 87.5% (inactive) | 83% (inactive) | 97.4% (inactive) | 90.1% (inactive) | 0.49% (inactive) | 89.6 | 90.1 | -1.6% (inactive) | -2.58% (inactive)
Cc1cc(N2CCN(C)CC2)nc(N2CCOCC2)n1 | 105 | 89.5% (inactive) | 105% (inactive) | 97.7% (inactive) | 92.2% (inactive) | 4.88% (inactive) | 87.4 | 92.2 | -3.82% (inactive) | -8.17% (inactive)
Cc1ccc(OCC(=O)N2CCN(C(=O)CCC3CCCC3)CC2)cc1 | 104 | 93.5% (inactive) | 104% (inactive) | 94.6% (inactive) | 86.6% (inactive) | -13.4% (inactive) | 100 | 86.6 | -6.89% (inactive) | -2.33% (inactive)

Compound | viability [1] [%] | Her2 level [2] | viability [3] | viability [4] | viability [5] | differential viability (reversal) ([6]; H69AR cells + 2 uM doxorubicin) | viability [6, 9] [%] | viability [6, 10] [%] | inhibition [7] | inhibition [8]
COc1ccccc1NC(=O)CSc1nnc(-c2ccncc2)o1 | 108 | 96% (inactive) | 108% (inactive) | 111% (inactive) | 93.8% (inactive) | 2.67% (inactive) | 91.2 | 93.8 | 0.91% (inactive) | -4.33% (inactive)
Cc1nc(NC2=NCN(CCN3CCOCC3)CN2)nc2c(C)cccc12 | 114 | 91.5% (inactive) | 114% (inactive) | 77.3% (inactive) | 95.2% (inactive) | -12.6% (inactive) | 108 | 95.2 | -2.11% (inactive) | -7.33% (inactive)
COc1ccccc1CNS(=O)(=O)c1cccc(S(=O)(=O)N2CCOCC2)c1 | 91.5 | 101% (inactive) | 91.5% (inactive) | 81.6% (inactive) | 91.7% (inactive) | 3.38% (inactive) | 88.3 | 91.7 | -3.2% (inactive) | -1.48% (inactive)
Oc1ccc(N2CCN(C(c3cccnc3)c3nnnn3Cc3ccccc3)CC2)cc1 (stereo not given) | 85 | 92% (inactive) | 85% (inactive) | 83.5% (inactive) | 90.2% (inactive) | -2.76% (inactive) | 92.9 | 90.2 | -4.74% (inactive) | -2% (inactive)
COc1ccccc1-c1coc2c(CN3CCN(CCO)CC3)c(O)ccc2c1=O | 87.5 | 93.5% (inactive) | 87.5% (inactive) | 94.5% (inactive) | 106% (inactive) | 18.9% (inactive) | 87.5 | 106 | -4.27% (inactive) | 0.65% (inactive)
COCCN(CCOC)C(=O)c1sc2nc(-c3ccccc3)cn2c1C | 93 | 78% (inactive) | 93% (inactive) | 82.4% (inactive) | 93.1% (inactive) | 10.4% (inactive) | 82.7 | 93.1 | -3.82% (inactive) | -5% (inactive)
CCOC(=O)N1CCN(Cc2nc3c(c(=O)[nH]c(=O)n3C)n2Cc2cc(C)ccc2C)CC1 | 102 | 105% (inactive) | 102% (inactive) | 112% (inactive) | 96.1% (inactive) | 7.95% (inactive) | 88.1 | 96.1 | -2.27% (inactive) | 0.32% (inactive)
COc1ccccc1C(O)P(=O)(OC(C)C)c1ccc(N(C)C)cc1 (stereo not given) | 101 | 120% (inactive) | 101% (inactive) | 104% (inactive) | 98.1% (inactive) | 11.6% (inactive) | 86.5 | 98.1 | -6.53% (inactive) | -5% (inactive)
CCOc1ccccc1N1CCN(c2nc3ccccc3nc2C(C#N)C(=O)OC)CC1 (stereo not given) | 74 | 78% (inactive) | 74% (inactive) | 71.7% (inactive) | 83.9% (inactive) | -4.64% (inactive) | 88.5 | 83.9 | 1.45% (inactive) | -2.1% (inactive)
CCOc1ccccc1C(=O)NCC(=O)OCC(=O)N1C(C)CCCC1C (stereo not given) | 98.5 | 89% (inactive) | 98.5% (inactive) | 102% (inactive) | 103% (inactive) | 9.78% (inactive) | 93.4 | 103 | -3.77% (inactive) | -3.02% (inactive)
O=C(O)C1CCCN1c1ncnc2c1oc1ccccc12 (stereo not given) | 101 | 92% (inactive) | 101% (inactive) | 81% (inactive) | 92.3% (inactive) | -7.12% (inactive) | 99.4 | 92.3 | -0.4% (inactive) | -7.1% (inactive)
CCCCCC(=O)N1CC2(C)CN(C(=O)CCCCC)CC(C)(C1)C2=O | 87 | 93% (inactive) | 87% (inactive) | 96.9% (inactive) | 87.5% (inactive) | 4.14% (inactive) | 83.4 | 87.5 | 0.9% (inactive) | 6.67% (inactive)
COc1cccc(-n2nnc3c(=O)n(Cc4cccc(F)c4)cnc32)c1 | 96.5 | 104% (inactive) | 96.5% (inactive) | 91.7% (inactive) | 99.9% (inactive) | 5.36% (inactive) | 94.6 | 99.9 | -2.7% (inactive) | 16.8% (inactive)
CCC(=O)N1CCc2cc(S(=O)(=O)CCC(=O)Nc3nc(C)cs3)ccc21 | 106 | 85% (inactive) | 106% (inactive) | 90.5% (inactive) | 74.4% (inactive) | 7.69% (inactive) | 66.8 | 74.4 | -4.8% (inactive) | -5.9% (inactive)
OC1(c2cccc(C(F)(F)F)c2)CCNCC1 | 110 | 91% (inactive) | 110% (inactive) | 96.5% (inactive) | 90.8% (inactive) | 4.62% (inactive) | 86.2 | 90.8 | -8.53% (inactive) | -3.02% (inactive)
